This is a sample that favours compounds with a hit; in the whole collection about 1.9% have one here.
Arrestin-AP2 inh: inhibitors of human beta-arrestin and AP2 interaction; 0.31% of 340,000 active; FITC-arrestin peptide / GST-AP2 beads, flow cytometry; AP2 beta2 appendage carries R879A mutation; inhibition, % at 10 µM;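 active means inhibition above a set limit, near 3 SD of compounds lacking own fluorescence, cut at about 54% in these data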
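System: GST-AP2 R879A glutathione beads. Medium: PBS with 0.05% Tween 20 and 0.1% BSA. Also added: FITC-arrestin peptide, 50 nM. Incubation: 12 min plus 1 h, RT. Measured by: high-throughput flow cytometry of beads, ex 488, em 535 nm. Evaluation: percent drop in bead-associated FITC signal.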
PLCb3 inh: blocks human PLC-beta3 enzyme activity | Q01970 | Purified PLC-beta3, fluorogenic substrate, fluorescence | inhibition, % at 12.2 µM | 0.18% of 370,000 active; in the data active means inhibition above about 11%
proCasp3 act: activates human procaspase-3. recombinant procaspase-3 D3A, Ac-DEVD-pNA absorbance 405 nm. activation, % at 8.5 µM. AID 463141. 0.11% of 330,000 active. P42574;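 active means activation above the mean of all tested compounds plus 3 SD, cut at about 21% in these data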
Target sequence (P42574 whole entry D9A/D28A/D175A): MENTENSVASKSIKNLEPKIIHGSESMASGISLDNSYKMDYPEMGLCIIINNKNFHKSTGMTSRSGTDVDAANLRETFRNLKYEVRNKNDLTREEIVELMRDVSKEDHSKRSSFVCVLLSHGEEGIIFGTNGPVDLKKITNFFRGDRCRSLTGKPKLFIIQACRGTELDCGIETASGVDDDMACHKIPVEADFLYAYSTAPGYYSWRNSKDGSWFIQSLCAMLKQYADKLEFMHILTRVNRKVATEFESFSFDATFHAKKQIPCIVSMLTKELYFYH
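Assay system: Autoprocessing-dead procaspase-3 D3A mutant enzyme; also added: Ac-DEVD-pNA; doses: one concentration, 8.5 µM nominal, 0.8% DMSO; times: 1 h compound preincubation, 2 h substrate hydrolysis at 25 °C; technique: 405 nm absorbance of p-nitroaniline, reads at 0 and 120 min; measure: % activation between DMSO and enzyme-spiked controls; repeats: single replicate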
proCasp7 act: counter-screen: procaspase-7 (human) activation. P55210. recombinant procaspase-7, Ac-DEVD-pNA absorbance 405 nm; D23A/D198A/D206A triple mutant, cannot self-cleave; scale: DMSO 0, 5 µM enzyme 100. AID 463210. activation, % at 8.5 µM. 0.093% of 330,000 active;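 active means percent activation above the screen-wide mean plus 3 SD, cut at about 25% in these data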
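Assay system: Uncleavable procaspase-7 mutant enzyme; Input: 2 µM procaspase-7 mutant as dispensed; Also added: DEVD-pNA substrate; Medium: Zinc-free HEPES pH 7.4 with 300 mM NaCl, 0.01% Triton X-100; Timing: 1 h compound preincubation, 2 h substrate cleavage, 25 °C; Measured by: Epi-absorbance of released pNA at 405 nm, two timepoints.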
PLCg1 inh: blocks human PLC-gamma1 enzyme activity; purified PLC-gamma1, fluorogenic substrate, fluorescence; inhibition, % at 12.2 µM; 0.84% of 370,000 active
sPLA2-III inh: Blocks human group III sPLA2 activity. AID 743126. 0.56% of 370,000 active. QFRET BODIPY PC-A2 liposome hydrolysis, fluorescence. inhibition, % at 12.2 µM;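 active means inhibition above mean plus 3 SD of compounds lying within the high and low control bounds, cut at about 19% in these data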
PLCg1 ctr: PLC-gamma1 inhibition, counter-screen for PLC-beta3 hits; purified PLC-gamma1, fluorogenic substrate, fluorescence; shares compounds with PLCg1 inh; inhibition, % at 12.3 µM; 3.1% of 3,300 active; AID 743258
PLCb3 confirm: confirmation of human PLC-beta3 inhibitors; shares compounds with PLCg1 inh; purified PLC-beta3, fluorogenic substrate fluorescence; 1% of 3,300 active; AID 743261; inhibition, % at 12.3 µM; in the data active means inhibition above about 11%
A number is an active result; n = inactive; x = no result given. Unless noted, no stated cut-off is given here; in the data, active means inhibition above about 9.5%; inactive means the rest.

SMILES	Arrestin-AP2 inh	PLCb3 inh	proCasp3 act	proCasp7 act	PLCg1 inh	sPLA2-III inh	PLCg1 ctr	PLCb3 confirm
COc1ccccc1C(CC(=O)O)c1ccc2c(c1)OCO2 (stereo not given)	n	n	n	n	n	n	x	x
COc1ccc(C(=O)N2CCN(c3ccccc3OC)CC2)cc1	n	n	n	n	n	n	x	x
Cc1onc(-c2c(F)cccc2Cl)c1C(=O)N1CCCCC1	n	n	n	n	n	n	x	x
C=CCNc1cccc(Br)c1	n	11	n	n	n	n	n	n
O=C1CC(=C(c2ccccc2)c2ccccc2)C(=O)N1CCCCN1CCN(c2cccc(Cl)c2)CC1	n	11.0	n	n	20.0	n	n	n
COC(=O)C1=C(C)N(Cc2ccccc2C(F)(F)F)C(=NCc2ccc3c(c2)OCO3)NC1c1cccc(Cl)c1 (stereo not given)	x	n	x	x	12	n	n	n
CCc1ccc(NS(=O)(=O)c2ccc3c(c2)CCN3C(=O)CCC(=O)O)cc1	n	n	n	n	10	n	n	n
Cc1ccc(S(=O)(=O)N2CCCCC2C(=O)N2CCN(Cc3ccccc3)CC2)cc1 (stereo not given)	n	n	n	n	12	n	n	n
CN=C1S/C(=C/c2cc(C)n(-c3cc(C)ccc3OC)c2C)C(=O)N1C	x	n	x	x	n	n	x	x
O=C(O)C(Cc1ccccc1)n1cccc1 (stereo not given)	n	n	n	n	n	n	x	x
Nc1[nH]c(=O)nc2snnc12	n	n	x	x	9.6	n	n	n
COc1ccc(S(=O)(=O)N(CCc2ccccc2)CC(=O)NC(C)C)cc1	n	n	n	n	10.7	n	n	n
Cc1cccc(CN2CCN(C3CN(Cc4cn(Cc5ccc(C(F)(F)F)cc5)nn4)S(=O)(=O)C3)CC2)c1 (stereo not given)	x	n	x	x	n	n	x	x
Cn1c(C(=O)N[C@@H](C(=O)O)c2ccccc2)cc2cc(F)ccc21	n	n	n	n	n	n	x	x
Cc1ccc(C)c(OCC(O)CN2CCC(C)CC2)c1C (stereo not given)	n	n	n	n	11	n	n	n
COC(=O)[C@]12C[C@H](CC(=O)N3CCCC3)C(=O)N(Cc3ccc(Cl)cc3Cl)C1=C[C@H](C1CCCC1)O[C@@H]2C	x	n	x	x	n	n	x	x
COc1cc(C=C2C(=O)C=CC2=O)ccc1O	x	16	x	x	30	n	n	n
COc1cccc(CNC(=O)C2CCN(c3nc(OC)nc(OC)n3)CC2)c1	x	n	x	x	n	n	x	x
Nc1cccc(C(=O)Nc2ccc3nc(-c4cccnc4)[nH]c3c2)c1	n	n	n	n	12	n	n	n
CC(C)n1nc(C(=O)Oc2cc(Cl)ccc2Cl)c2ccccc2c1=O	n	n	n	n	n	n	x	x
O=Cc1cnc2ccccc2c1-c1ccccc1	n	n	n	n	n	n	x	x
Cn1c(=O)c2c(nc(-n3ccnc3)n2Cc2ccccc2)n(C)c1=O	n	n	n	n	10	n	n	n
CCC(C(=O)OCC(=O)C1(O)CCC2C3CCC4=CC(=O)CCC4(C)C3C(O)CC21C)C(C)C (stereo not given)	n	n	x	x	n	n	x	x
C=CCn1c(SCCN2C(=O)c3ccccc3C2=O)nc2scc(-c3ccc(F)cc3)c2c1=O	n	n	x	x	12.7	n	n	n
O=C(Nc1ccc(F)cc1)Nc1cccnc1Cl	n	n	n	n	13	n	n	n
CCN(CC)C(=O)CC[C@H]1CC[C@]2(CCCN(Cc3cccc4ccccc34)C2)O1	x	n	x	x	n	n	x	x
CC(C)(C)C(=O)Cn1c[n+](N)cn1	n	n	n	n	10	n	n	n
Cc1cc(C)c(C(=O)O)c(CC(C)(C)C(=O)O)c1	n	n	n	n	n	n	x	x
Cn1cccc1C(=O)NC(=O)CSc1cccc[n+]1[O-]	n	n	n	n	n	n	x	x
